Test results reported in ChEMBL document CHEMBL4184273, “Discovery of chromenes as inhibitors of macrophage migration inhibitory factor” (Bioorg Med Chem, 2018).
The source made the active and inactive calls. The rule behind the calls is not given here.

How the values were obtained:
[1] = molecular target: T1, Macrophage migration inhibitory factor (Homo sapiens) (UniProt P14174); assay: Inhibition of recombinant His-tagged MIF tautomerase activity (unknown origin) at 25 uM using 4-HPP as substrate relative to control
T1 sequence (whole entry): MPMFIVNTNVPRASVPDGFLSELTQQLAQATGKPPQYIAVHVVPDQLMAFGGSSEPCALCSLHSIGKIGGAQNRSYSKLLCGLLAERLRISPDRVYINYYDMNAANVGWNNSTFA
In short: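 Single-point screen at final inhibitor 25 µM in 5% DMSO (from 10 mM DMSO stocks diluted in 0.4 M boric acid pH 6.2). MIF final 340 nM; reaction started with 4-HPP (final 0.5 mM; pre-equilibrated overnight in 50 mM ammonium acetate pH 6.0). Absorbance at 306 nm followed over time. Vehicle control 5% DMSO; no-MIF negative control. Mean of at least 2 independent experiments.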

[2] = molecular target: T2, Macrophage migration inhibitory factor (Homo sapiens, UniProt P14174); assay: Inhibition of recombinant His-tagged MIF tautomerase activity (unknown origin) using 4-HPP as substrate
T2 sequence (P14174 whole entry): T1 sequence (whole entry)

[3] = molecular target: T1, Macrophage migration inhibitory factor (Homo sapiens); assay: (§1) Inhibition of recombinant His-tagged MIF tautomerase activity (unknown origin) using 4-HPP as substrate pretreated for 2 mins followed by substrate addition
In short: (§2)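 Time-dependence test: inhibitor (125–0 µM, 1.6-fold series in 5% DMSO) preincubated with MIF (340 nM) for 2 or 40 min before 4-HPP was added (final 0.5 mM). IC50 curves were built from the 306 nm absorbance increase in boric acid pH 6.2, and the two preincubation times were compared.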

[4] = molecular target: T1, Macrophage migration inhibitory factor (Homo sapiens); assay: (§3) Inhibition of recombinant His-tagged MIF tautomerase activity (unknown origin) using 4-HPP as substrate pretreated for 40 mins followed by substrate addition; in short: as §2
[5] = molecular target: T1, Macrophage migration inhibitory factor (Homo sapiens); assay: Time-dependent inhibition of recombinant His-tagged MIF tautomerase activity (unknown origin) using 4-HPP as substrate; in short: as §2
[6] = molecular target: T2, Macrophage migration inhibitory factor; assay: as §1; in short: as §2
[7] = molecular target: T2, Macrophage migration inhibitory factor; assay: as §3; in short: as §2
[8] = molecular target: T1, Macrophage migration inhibitory factor (Homo sapiens); assay: Reversible inhibition of recombinant His-tagged MIF tautomerase activity (unknown origin) assessed as recovery of enzyme activity at 125 uM using 4-HPP as substrate by substrate dilution method
In short: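 Jump-dilution: MIF (34 µM) was mixed with inhibitor (125 µM, 5% DMSO), then diluted 100-fold into 4-HPP (0.5 mM) in boric acid. Absorbance at 306 nm was plotted against time to follow activity recovery. The control was treated the same way with 5% DMSO and no inhibitor.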

| inhibition [1] | Compound | also measured |
| --- | --- | --- |
| 45% | NC1=C2C(=O)N(Cc3ccc(N)cc3)C(=O)CC2c2ccc(OCc3ccc(Cl)cc3)cc2O1 (stereo not given) |  |
| 0% | C#CCN1C(=O)CC2C(=C(N)Oc3cc(C)ccc32)C1=O (stereo not given) |  |
| 0% | NC1=C2C(=O)N(Cc3ccc(N)cc3)C(=O)CC2c2ccccc2O1 (stereo not given) |  |
| 0% | COc1ccc2c(c1)OC(N)=C1C(=O)N(Cc3ccc(N)cc3)C(=O)CC12 (stereo not given) |  |
| 0% | Cc1ccc2c(c1)C1CC(=O)N(CCN3CCOCC3)C(=O)C1=C(N)O2 (stereo not given) |  |
| 0% | Cc1ccc2c(c1)OC(N)=C1C(=O)N(Cc3ccc(N)cc3)C(=O)CC12 (stereo not given) |  |
| 15% | NC1=C2C(=O)N(CCc3ccc(Cl)cc3)C(=O)CC2c2ccccc2O1 (stereo not given) |  |
| 55% | Cc1ccc2c(c1)OC(N)=C1C(=O)N(CCc3c[nH]c4ccccc34)C(=O)CC12 (stereo not given) | IC50 [2]: 6.2 µM; inhibition [3]: Active; inhibition [4]: Active; TDI [5]: inactive |
| 10% | CCOc1ccc2c(c1)OC(N)=C1C(=O)N(CC(C)C)C(=O)CC12 (stereo not given) |  |
| 15% | COc1ccc2c(c1)OC(N)=C1C(=O)N(CCc3cccs3)C(=O)CC12 (stereo not given) |  |
| 15% | COc1ccc2c(c1)OC(N)=C1C(=O)N(CC(C)C)C(=O)CC12 (stereo not given) |  |
| 10% | CCOc1ccc2c(c1)OC(N)=C1C(=O)N(CCc3c[nH]c4ccccc34)C(=O)CC12 (stereo not given) |  |
| 0% | COc1ccc2c(c1)OC(N)=C1C(=O)N(Cc3ccco3)C(=O)CC12 (stereo not given) |  |
| 40% | CC(C)CN1C(=O)CC2C(=C(N)Oc3cc(OCc4ccc(Cl)cc4)ccc32)C1=O (stereo not given) |  |
| 0% | COCCCN1C(=O)CC2C(=C(N)Oc3cc(OC)ccc32)C1=O (stereo not given) |  |
| 20% | Cc1ccc2c(c1)C1CC(=O)N(CCc3ccc(Cl)cc3Cl)C(=O)C1=C(N)O2 (stereo not given) |  |
| 60% | CCCCCCCCCCCCN1C(=O)CC2C(=C(N)Oc3cc(OCC)ccc32)C1=O (stereo not given) | IC50 [2]: 21 µM |
| 25% | Cc1ccc2c(c1)C1CC(=O)N(CCc3c[nH]c4ccccc34)C(=O)C1=C(N)O2 (stereo not given) |  |
| 0% | NC1=C2C(=O)N(Cc3ccco3)C(=O)CC2c2ccccc2O1 (stereo not given) |  |

| inhibition [1] | Compound | also measured |
| --- | --- | --- |
| 0% | COc1ccc2c(c1)OC(N)=C1C(=O)N(CCCN(C)C)C(=O)CC12 (stereo not given) |  |
| 60% | CCCCCCCCCCCCN1C(=O)CC2C(=C(N)Oc3ccccc32)C1=O (stereo not given) | IC50 [2]: 18 µM; IC50 [6]: 13.5 µM; IC50 [7]: 13.8 µM; TDI [5]: inactive; inhibition [8]: Active |
| 0% | Cc1ccc2c(c1)C1CC(=O)N(Cc3ccncc3)C(=O)C1=C(N)O2 (stereo not given) |  |
| 0% | COc1ccc2c(c1)OC(N)=C1C(=O)N(Cc3cccnc3)C(=O)CC12 (stereo not given) |  |
| 0% | COc1ccc2c(c1)OC(N)=C1C(=O)N(Cc3ccncc3)C(=O)CC12 (stereo not given) |  |
| 0% | Cc1ccc2c(c1)C1CC(=O)N(CCO)C(=O)C1=C(N)O2 (stereo not given) |  |
| 0% | COc1ccc2c(c1)OC(N)=C1C(=O)N(CCO)C(=O)CC12 (stereo not given) |  |
| 25% | COc1ccc2c(c1)OC(N)=C1C(=O)N(Cc3cccc4ccccc34)C(=O)CC12 (stereo not given) |  |
| 10% | C=CCN1C(=O)CC2C(=C(N)Oc3cc(OCc4ccc(Cl)cc4)ccc32)C1=O (stereo not given) |  |
| 0% | CCOCCN1C(=O)CC2C(=C(N)Oc3cc(OCC)ccc32)C1=O (stereo not given) |  |
| 5% | Cc1ccc2c(c1)OC(N)=C1C(=O)N(CCc3ccc(Cl)cc3)C(=O)CC12 (stereo not given) |  |
| 10% | Cc1ccc2c(c1)C1CC(=O)N(Cc3ccc(N)cc3)C(=O)C1=C(N)O2 (stereo not given) |  |
| 70% | NC1=C2C(=O)N(CCc3c[nH]c4ccccc34)C(=O)CC2c2ccc(OCc3ccc(Cl)cc3)cc2O1 (stereo not given) | IC50 [2]: 8 µM |
| 0% | Cc1ccc2c(c1)C1CC(=O)N(CC(C)C)C(=O)C1=C(N)O2 (stereo not given) |  |
| 0% | CCOc1ccc2c(c1)OC(N)=C1C(=O)N(Cc3ccncc3)C(=O)CC12 (stereo not given) |  |
| 15% | NC1=C2C(=O)N(Cc3ccncc3)C(=O)CC2c2ccc(OCc3ccc(Cl)cc3)cc2O1 (stereo not given) |  |
| 30% | CCOc1ccc2c(c1)OC(N)=C1C(=O)N(CCc3ccc(Cl)cc3Cl)C(=O)CC12 (stereo not given) |  |
| 10% | CCOCCN1C(=O)CC2C(=C(N)Oc3cc(OCc4ccc(Cl)cc4)ccc32)C1=O (stereo not given) |  |
| 20% | Cc1ccc2c(c1)OC(N)=C1C(=O)N(CCc3ccc(Cl)cc3Cl)C(=O)CC12 (stereo not given) |  |

| inhibition [1] | Compound | also measured |
| --- | --- | --- |
| 15% | Cc1ccc2c(c1)C1CC(=O)N(Cc3ccco3)C(=O)C1=C(N)O2 (stereo not given) |  |
| 0% | C#CCN1C(=O)CC2C(=C(N)Oc3cc(OC)ccc32)C1=O (stereo not given) |  |
| 0% | CCOc1ccc2c(c1)OC(N)=C1C(=O)N(CCCN3CCOCC3)C(=O)CC12 (stereo not given) |  |
| 10% | Cc1ccc2c(c1)C1CC(=O)N(CCc3cccs3)C(=O)C1=C(N)O2 (stereo not given) |  |
| 0% | COc1ccc2c(c1)OC(N)=C1C(=O)N(CCCN3CCOCC3)C(=O)CC12 (stereo not given) |  |
| 0% | CCOc1ccc2c(c1)OC(N)=C1C(=O)N(Cc3ccc(N)cc3)C(=O)CC12 (stereo not given) |  |
| 0% | Cc1ccc2c(c1)C1CC(=O)N(Cc3cccnc3)C(=O)C1=C(N)O2 (stereo not given) |  |
| 0% | Cc1ccc2c(c1)OC(N)=C1C(=O)N(Cc3ccncc3)C(=O)CC12 (stereo not given) |  |
| 80% | CCCCCCCCCCCCN1C(=O)CC2C(=C(N)Oc3cc(OCc4ccc(Cl)cc4)ccc32)C1=O (stereo not given) | IC50 [2]: 7.1 µM |
| 0% | NC1=C2C(=O)N(CCO)C(=O)CC2c2ccccc2O1 (stereo not given) |  |
| 0% | CCN(CC)CCCN1C(=O)CC2C(=C(N)Oc3ccc(C)cc32)C1=O (stereo not given) |  |
| 80% | NC1=C2C(=O)N(CCc3ccc(Cl)cc3)C(=O)CC2c2ccc(OCc3ccc(Cl)cc3)cc2O1 (stereo not given) | IC50 [2]: 13 µM |
| 0% | Cc1ccc2c(c1)OC(N)=C1C(=O)N(CCCN(C)C)C(=O)CC12 (stereo not given) |  |
| 35% | Cc1ccc2c(c1)OC(N)=C1C(=O)N(Cc3cccc4ccccc34)C(=O)CC12 (stereo not given) |  |
| 10% | CCOc1ccc2c(c1)OC(N)=C1C(=O)N(Cc3cccnc3)C(=O)CC12 (stereo not given) |  |
| 50% | CCOc1ccc2c(c1)OC(N)=C1C(=O)N(Cc3cccc4ccccc34)C(=O)CC12 (stereo not given) |  |
| 0% | COCCN1C(=O)CC2C(=C(N)Oc3cc(C)ccc32)C1=O (stereo not given) |  |
| 50% | CCCCCCCCCCCCN1C(=O)CC2C(=C(N)Oc3ccc(C)cc32)C1=O (stereo not given) |  |
| 15% | NC1=C2C(=O)N(CCc3c[nH]c4ccccc34)C(=O)CC2c2ccccc2O1 (stereo not given) |  |
